From ChEMBL document CHEMBL1124042, “Synthesis and potential antipsychotic activity of 1H-imidazo[1,2-c]pyrazolo[3,4-e]pyrimidines” (J Med Chem, 1988)

Columns and labels:
[1] = target: T1, Adenosine receptor A1 (Rattus norvegicus, UniProt P25099); assay: Displacement of [3H]CHA (N6-Cyclohexyl adenosine) from adenosine A1 receptor in rat brain; type: tissue-based
T1 sequence (P25099 whole entry): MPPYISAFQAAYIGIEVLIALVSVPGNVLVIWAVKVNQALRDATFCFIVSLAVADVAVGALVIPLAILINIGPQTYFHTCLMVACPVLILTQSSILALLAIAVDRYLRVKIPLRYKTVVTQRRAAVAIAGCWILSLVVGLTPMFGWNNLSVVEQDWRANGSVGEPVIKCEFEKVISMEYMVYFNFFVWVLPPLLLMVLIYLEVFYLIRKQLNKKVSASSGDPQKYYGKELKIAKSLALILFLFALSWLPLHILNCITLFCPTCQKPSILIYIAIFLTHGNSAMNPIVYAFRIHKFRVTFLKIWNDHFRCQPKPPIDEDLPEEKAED
Outline: (§1)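 Rat brain radioligand displacement binding. IC50 values (μM) were derived by nonlinear regression from four or five concentrations of compound.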

[2] = target: Beta-1 adrenergic receptor (Rattus norvegicus, UniProt P18090); assay: Displacement of [3H]DHA (Dihydroalprenolol) from beta-1 adrenergic receptor in rat brain; type: tissue-based; outline: as §1
[3] = target: T2, Adrenergic receptor alpha-1 (Rattus norvegicus, UniProt P15823+P23944+P43140); assay: Displacement of [3H]WB-4101 from alpha-1 adrenergic receptor in rat brain; type: tissue-based; outline: as §1
T2 sequence (P15823 whole entry): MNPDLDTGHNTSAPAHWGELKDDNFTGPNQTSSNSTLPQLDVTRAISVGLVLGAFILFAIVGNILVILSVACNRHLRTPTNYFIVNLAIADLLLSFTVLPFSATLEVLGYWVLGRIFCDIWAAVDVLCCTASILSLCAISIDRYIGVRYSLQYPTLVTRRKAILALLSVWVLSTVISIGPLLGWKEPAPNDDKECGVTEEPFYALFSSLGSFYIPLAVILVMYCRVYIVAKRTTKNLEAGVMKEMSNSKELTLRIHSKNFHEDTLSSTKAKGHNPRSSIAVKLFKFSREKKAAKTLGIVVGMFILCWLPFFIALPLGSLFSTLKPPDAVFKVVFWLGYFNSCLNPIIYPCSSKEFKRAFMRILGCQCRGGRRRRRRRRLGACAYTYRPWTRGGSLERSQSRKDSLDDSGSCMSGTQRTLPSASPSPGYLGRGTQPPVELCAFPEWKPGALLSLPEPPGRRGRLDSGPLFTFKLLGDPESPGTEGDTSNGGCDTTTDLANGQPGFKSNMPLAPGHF
T2 sequence (P23944 whole entry): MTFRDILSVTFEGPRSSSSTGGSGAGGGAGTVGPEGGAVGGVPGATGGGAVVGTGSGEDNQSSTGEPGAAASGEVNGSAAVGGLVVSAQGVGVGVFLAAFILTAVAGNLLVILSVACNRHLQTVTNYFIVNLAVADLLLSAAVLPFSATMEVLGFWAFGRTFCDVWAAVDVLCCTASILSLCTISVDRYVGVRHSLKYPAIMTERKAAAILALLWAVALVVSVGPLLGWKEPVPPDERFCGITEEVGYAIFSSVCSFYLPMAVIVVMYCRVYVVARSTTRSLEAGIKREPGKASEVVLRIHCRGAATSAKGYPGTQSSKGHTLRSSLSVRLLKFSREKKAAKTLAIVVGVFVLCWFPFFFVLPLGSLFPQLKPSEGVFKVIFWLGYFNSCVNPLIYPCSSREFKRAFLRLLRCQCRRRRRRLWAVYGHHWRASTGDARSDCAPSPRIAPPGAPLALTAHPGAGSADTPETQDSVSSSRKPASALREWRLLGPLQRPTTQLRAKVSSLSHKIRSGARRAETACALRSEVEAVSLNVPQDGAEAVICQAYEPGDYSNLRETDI
T2 sequence (P43140 whole entry): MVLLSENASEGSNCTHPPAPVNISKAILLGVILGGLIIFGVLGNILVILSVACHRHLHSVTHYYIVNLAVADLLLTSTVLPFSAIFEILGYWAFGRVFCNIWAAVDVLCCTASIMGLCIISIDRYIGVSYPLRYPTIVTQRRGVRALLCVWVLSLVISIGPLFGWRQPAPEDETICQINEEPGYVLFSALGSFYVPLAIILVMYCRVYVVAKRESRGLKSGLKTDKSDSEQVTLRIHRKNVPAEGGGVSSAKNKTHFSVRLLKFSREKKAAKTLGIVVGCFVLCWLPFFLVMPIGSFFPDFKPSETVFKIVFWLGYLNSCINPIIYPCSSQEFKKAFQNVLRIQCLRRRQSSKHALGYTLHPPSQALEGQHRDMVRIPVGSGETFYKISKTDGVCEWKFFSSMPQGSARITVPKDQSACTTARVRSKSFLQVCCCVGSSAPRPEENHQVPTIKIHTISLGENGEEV

[4] = tested on: Monkey; assay: Inhibition of Sidman avoidance in squirrel monkeys after the compound administered through perorally; type: functional; conditions: in Saimiri, po
Outline: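 Oral dosing in squirrel monkeys trained on continuous (Sidman) avoidance responding. ED50 reported ± SEM.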

Chain of Beta-1 adrenergic receptor (P18090 whole entry): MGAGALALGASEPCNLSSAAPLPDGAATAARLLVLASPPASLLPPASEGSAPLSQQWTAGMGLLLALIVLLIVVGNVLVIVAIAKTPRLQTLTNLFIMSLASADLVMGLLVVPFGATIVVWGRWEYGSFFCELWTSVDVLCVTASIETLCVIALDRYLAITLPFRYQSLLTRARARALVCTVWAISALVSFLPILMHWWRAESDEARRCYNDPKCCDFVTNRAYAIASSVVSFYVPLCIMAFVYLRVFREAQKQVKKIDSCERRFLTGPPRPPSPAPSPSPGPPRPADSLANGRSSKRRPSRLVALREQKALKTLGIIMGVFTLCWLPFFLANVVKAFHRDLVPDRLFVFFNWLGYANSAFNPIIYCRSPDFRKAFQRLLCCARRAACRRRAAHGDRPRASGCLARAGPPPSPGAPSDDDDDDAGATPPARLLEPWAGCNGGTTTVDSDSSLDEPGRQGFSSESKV

SMILES: CCC1CN2C(C)=Nc3c(C)nn(C)c3C2=N1 (centres undefined)
- IC50 [1]: > 10 µM
- IC50 [2]: > 10 µM
- IC50 [3]: > 10 µM
- ED50 [4]: 7.25 mg/kg
